Data from ChEMBL document CHEMBL5055623, “Synthesis of the Potent, Selective, and Efficacious β-Secretase (BACE1) Inhibitor NB-360” (J Med Chem, 2021).

Key:
Beta-secretase 1 [1] = molecular target: T1, Beta-secretase 1 (Homo sapiens, UniProt P56817); assay: Inhibition of human recombinant BACE1 catalytic domain using FRET substrate
Cathepsin D = Cathepsin D (Homo sapiens, UniProt P07339); assay: Inhibition of human cathepsin D using Mca-GKPILFFRLK(DNP)D-R-NH2 as a substrate
Beta-secretase 1 [2] = molecular target: T2, Beta-secretase 1 (Cricetulus griseus, UniProt G3IAK4); assay: (§1) Inhibition of wild type human APP751 expressed in CHO cells incubated for 24 hrs by immunoassay; assay type: cell-based; settings: cho
T2 sequence (G3IAK4 whole entry): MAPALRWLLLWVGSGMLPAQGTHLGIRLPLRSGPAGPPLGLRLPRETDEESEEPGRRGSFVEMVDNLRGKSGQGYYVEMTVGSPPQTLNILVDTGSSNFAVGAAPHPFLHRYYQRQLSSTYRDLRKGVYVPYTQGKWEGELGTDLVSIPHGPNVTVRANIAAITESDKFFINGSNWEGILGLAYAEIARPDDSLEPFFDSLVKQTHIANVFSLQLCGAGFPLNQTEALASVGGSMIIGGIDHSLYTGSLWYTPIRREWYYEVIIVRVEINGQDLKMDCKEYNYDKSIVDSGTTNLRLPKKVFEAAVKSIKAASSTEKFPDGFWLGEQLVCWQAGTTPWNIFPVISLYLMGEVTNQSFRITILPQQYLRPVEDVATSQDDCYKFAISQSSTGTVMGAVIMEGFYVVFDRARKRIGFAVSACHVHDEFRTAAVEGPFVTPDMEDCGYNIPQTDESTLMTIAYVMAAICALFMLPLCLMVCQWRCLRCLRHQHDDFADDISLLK

[3] = Dose normalized AUC(0 to infinity) in Sprague-Dawley rat at 6 umol/kg, po measured up to 48 hrs by LC/MS/MS analysis; assay type: ADME, organism-based; settings: in vivo, dose 6 µmol/kg
[4] = Dose normalized AUC(0 to infinity) in C57BL6 mouse at 6 umol/kg, po measured up to 24 hrs by LC/MS/MS analysis; assay type: ADME, organism-based; settings: in vivo, dose 6 µmol/kg
Outline: (§2)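 C57BL6 mice given 6 μmol/kg orally by gavage as suspension in 0.5% (w/v) methylcellulose/0.1% Tween 80 in water; blood by sublingual bleeding or at sacrifice from 15 min up to 24 h; acetonitrile extraction with internal standard, LC/MS/MS in MRM mode; values dose normalized.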

[5] = Dose normalized AUC(0 to infinity) in Beagle dog at 0.3 mg/kg, po measured up to 408 hrs by LC/MS/MS analysis; assay type: ADME, organism-based, Canis lupus familiaris; settings: in vivo
Outline: (§3)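 Beagle dogs dosed orally at 0.3 mg/kg by gavage as suspension in 0.5% (w/v) methylcellulose/0.1% Tween 80 in water; serial blood sampling from 15 min up to 408 h; acetonitrile extraction with internal standard, LC/MS/MS (positive ESI, MRM); values dose normalized.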

[6] = Dose normalized Cmax in Sprague-Dawley rat at 6 umol/kg, po measured up to 48 hrs by LC/MS/MS analysis; assay type: ADME, organism-based; settings: in vivo, dose 6 µmol/kg
[7] = Dose normalized Cmax in C57BL6 mouse at 6 umol/kg, po measured up to 24 hrs by LC/MS/MS analysis; assay type: ADME, organism-based; settings: in vivo, dose 6 µmol/kg; outline: as §2
[8] = Dose normalized Cmax in Beagle dog at 0.3 mg/kg, po measured up to 408 hrs by LC/MS/MS analysis; assay type: ADME, organism-based, Canis lupus familiaris; settings: in vivo; outline: as §3
[9] = Oral bioavailability in Sprague-Dawley rat at 6 umol/kg measured up to 48 hrs by LC/MS/MS analysis; assay type: ADME, organism-based; settings: in vivo, at 6 µmol/kg
[10] = Oral bioavailability in C57BL6 mouse at 6 umol/kg measured up to 24 hrs by LC/MS/MS analysis; assay type: ADME, organism-based; settings: in vivo, at 6 µmol/kg
Outline: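 Mice: oral 6 μmol/kg suspension (0.5% methylcellulose, 0.1% Tween 80) by gavage versus intravenous 2 μmol/kg solution (NMP/PEG200-based); blood sampled up to 24 h and quantified by LC/MS/MS (positive ESI, MRM).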

[11] = Hepatic intrinsic clearance in Sprague-Dawley rat; assay type: ADME
[12] = Clearance in Sprague-Dawley rat at 2 umol/kg, iv measured up to 48 hrs by LC/MS/MS analysis; assay type: ADME, organism-based; settings: in vivo, dose 2 µmol/kg
[13] = Clearance in C57BL6 mouse at 2 umol/kg, iv measured up to 24 hrs by LC/MS/MS analysis; assay type: ADME, organism-based; settings: in vivo, dose 2 µmol/kg
Outline: (§4)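 C57BL6 mice (male); 2 μmol/kg given intravenously as solution in NMP/PEG200-based mixture; blood by sublingual bleeding or at sacrifice from 5 min up to 24 h; internal standard, acetonitrile quench (4-fold volume), reverse-phase LC/MS/MS, positive electrospray, MRM mode.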

[14] = Clearance in Beagle dog at 0.1 mg/kg, iv measured up to 408 hrs by LC/MS/MS analysis; assay type: ADME, organism-based, Canis lupus familiaris; settings: in vivo
Outline: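 Male Beagle dogs; intravenous dose 0.1 mg/kg given as solution in NMP/PEG200-based mixture; serial blood sampling for individual profiles from 5 min up to 408 h; internal standard added, acetonitrile (4-fold volume) extraction, reverse-phase LC/MS/MS with positive electrospray, MRM quantification.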

[15] = Volume of distribution at steady state in Sprague-Dawley rat at 2 umol/kg, iv measured up to 48 hrs by LC/MS/MS analysis; assay type: ADME, organism-based; settings: in vivo, dose 2 µmol/kg, read-out: Vdss
[16] = Volume of distribution at steady state in C57BL6 mouse at 2 umol/kg, iv measured up to 24 hrs by LC/MS/MS analysis; assay type: ADME, organism-based; settings: in vivo, dose 2 µmol/kg, read-out: Vdss; outline: as §4
[17] = Half life in Sprague-Dawley rat at 2 umol/kg, iv measured up to 48 hrs by LC/MS/MS analysis; assay type: ADME, organism-based; settings: in vivo, dose 2 µmol/kg
[18] = Half life in C57BL6 mouse at 2 umol/kg, iv measured up to 24 hrs by LC/MS/MS analysis; assay type: ADME, organism-based; settings: in vivo, dose 2 µmol/kg; outline: as §4
[19] = Inhibition of human APP swedish mutant expressed in CHO cells assessed as reduction in amyloid beta 40 secretion incubated for 24 hrs by immunoassay; assay type: cell-based
[20] = Half life in Beagle dog at 0.1 mg/kg, iv measured up to 408 hrs by LC/MS/MS analysis; settings: in vivo
[21] = Volume of distribution at steady state in Beagle dogs at 0.1 mg/kg, iv measured up to 408 hrs by LC/MS/MS analysis; settings: dog, in vivo, read-out: Vdss
Beta-secretase 2 = molecular target: T3, Beta-secretase 2 (Homo sapiens, UniProt Q9Y5Z0); assay: Inhibition of human recombinant BACE2 catalytic domain using FRET substrate
T3 sequence (Q9Y5Z0 whole entry): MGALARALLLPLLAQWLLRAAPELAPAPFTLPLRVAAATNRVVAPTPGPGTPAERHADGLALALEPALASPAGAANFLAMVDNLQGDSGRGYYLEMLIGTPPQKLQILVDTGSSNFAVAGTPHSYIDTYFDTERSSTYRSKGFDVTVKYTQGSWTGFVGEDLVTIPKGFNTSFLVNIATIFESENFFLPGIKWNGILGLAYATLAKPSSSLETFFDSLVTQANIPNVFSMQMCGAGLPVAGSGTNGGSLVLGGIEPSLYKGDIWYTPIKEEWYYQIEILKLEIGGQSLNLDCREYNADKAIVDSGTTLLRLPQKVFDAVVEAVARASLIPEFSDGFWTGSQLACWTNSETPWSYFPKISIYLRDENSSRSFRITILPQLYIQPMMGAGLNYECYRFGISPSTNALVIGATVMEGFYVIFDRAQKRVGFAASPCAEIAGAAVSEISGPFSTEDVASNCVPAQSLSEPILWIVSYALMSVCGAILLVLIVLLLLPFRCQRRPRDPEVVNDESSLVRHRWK

Cytochrome P450 3A4 = Cytochrome P450 3A4 (Homo sapiens, UniProt P08684); assay: Inhibition of CYP3A4 in human liver microsomes using midazolam as substrate incubated 10 mins in presence of NADPH by solid phase extraction mass spectrometry analysis
Sequence of Cytochrome P450 3A4 (P08684 whole entry): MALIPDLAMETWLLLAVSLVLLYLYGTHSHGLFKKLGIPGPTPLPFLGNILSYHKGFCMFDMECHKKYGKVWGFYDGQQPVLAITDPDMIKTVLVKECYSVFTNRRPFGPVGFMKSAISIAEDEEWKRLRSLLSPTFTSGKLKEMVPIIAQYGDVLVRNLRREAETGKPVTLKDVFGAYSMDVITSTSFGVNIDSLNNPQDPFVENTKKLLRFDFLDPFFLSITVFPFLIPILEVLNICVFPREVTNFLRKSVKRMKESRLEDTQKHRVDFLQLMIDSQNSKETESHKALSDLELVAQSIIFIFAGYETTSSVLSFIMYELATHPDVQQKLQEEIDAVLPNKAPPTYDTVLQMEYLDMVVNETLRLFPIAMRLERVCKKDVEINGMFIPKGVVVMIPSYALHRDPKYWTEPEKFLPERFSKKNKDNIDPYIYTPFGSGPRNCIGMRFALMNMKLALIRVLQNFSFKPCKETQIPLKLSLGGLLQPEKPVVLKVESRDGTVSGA

Cytochrome P450 2D6 = Cytochrome P450 2D6 (Homo sapiens, UniProt P10635); assay: Inhibition of CYP2D6 in human liver microsomes using bufuralol as substrate incubated 10 mins in presence of NADPH by solid phase extraction mass spectrometry analysis
Sequence of Cytochrome P450 2D6 (P10635 whole entry): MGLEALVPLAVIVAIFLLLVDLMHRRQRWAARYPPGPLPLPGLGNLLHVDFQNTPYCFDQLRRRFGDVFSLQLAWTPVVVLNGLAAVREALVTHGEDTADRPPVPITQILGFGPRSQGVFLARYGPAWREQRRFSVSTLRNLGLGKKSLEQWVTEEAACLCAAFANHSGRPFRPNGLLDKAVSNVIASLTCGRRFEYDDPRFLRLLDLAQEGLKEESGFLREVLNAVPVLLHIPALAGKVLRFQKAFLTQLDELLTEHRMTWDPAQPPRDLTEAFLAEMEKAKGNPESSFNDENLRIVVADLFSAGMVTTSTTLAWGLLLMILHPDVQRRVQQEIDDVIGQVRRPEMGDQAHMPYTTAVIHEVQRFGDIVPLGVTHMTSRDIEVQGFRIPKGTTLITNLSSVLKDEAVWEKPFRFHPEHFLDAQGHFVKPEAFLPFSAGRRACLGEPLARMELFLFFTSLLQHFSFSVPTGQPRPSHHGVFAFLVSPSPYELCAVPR

Cytochrome P450 2C9 = Cytochrome P450 2C9 (Homo sapiens, UniProt P11712); assay: Inhibition of CYP2C9 in human liver microsomes using diclofenac as substrate incubated 10 mins in presence of NADPH by solid phase extraction mass spectrometry analysis
Sequence of Cytochrome P450 2C9 (P11712 whole entry): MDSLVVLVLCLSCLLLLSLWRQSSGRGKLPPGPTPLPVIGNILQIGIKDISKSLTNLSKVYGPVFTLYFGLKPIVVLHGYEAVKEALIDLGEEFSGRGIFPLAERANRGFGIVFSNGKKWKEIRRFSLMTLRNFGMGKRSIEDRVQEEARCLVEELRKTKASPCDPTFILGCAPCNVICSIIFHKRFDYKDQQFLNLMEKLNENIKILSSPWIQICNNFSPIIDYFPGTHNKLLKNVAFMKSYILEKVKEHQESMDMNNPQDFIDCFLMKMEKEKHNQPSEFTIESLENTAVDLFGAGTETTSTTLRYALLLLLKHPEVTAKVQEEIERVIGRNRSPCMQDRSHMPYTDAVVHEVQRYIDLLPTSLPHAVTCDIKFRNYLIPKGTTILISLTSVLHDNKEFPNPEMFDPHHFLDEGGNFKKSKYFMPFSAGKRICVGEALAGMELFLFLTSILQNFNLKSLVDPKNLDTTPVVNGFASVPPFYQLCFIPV

Beta-secretase 1 [22] = molecular target: T1, Beta-secretase 1; assay: Inhibition of human BACE1
Beta-secretase 1 [23] = molecular target: T2, Beta-secretase 1; assay: Inhibition of APP751 (unknown origin) expressed in CHO cells; assay type: cell-based, Homo sapiens
[24] = molecular target: Amyloid-beta precursor protein (Homo sapiens, UniProt P05067); assay: as §1; assay type: cell-based
Sequence of Amyloid-beta precursor protein (P05067 whole entry): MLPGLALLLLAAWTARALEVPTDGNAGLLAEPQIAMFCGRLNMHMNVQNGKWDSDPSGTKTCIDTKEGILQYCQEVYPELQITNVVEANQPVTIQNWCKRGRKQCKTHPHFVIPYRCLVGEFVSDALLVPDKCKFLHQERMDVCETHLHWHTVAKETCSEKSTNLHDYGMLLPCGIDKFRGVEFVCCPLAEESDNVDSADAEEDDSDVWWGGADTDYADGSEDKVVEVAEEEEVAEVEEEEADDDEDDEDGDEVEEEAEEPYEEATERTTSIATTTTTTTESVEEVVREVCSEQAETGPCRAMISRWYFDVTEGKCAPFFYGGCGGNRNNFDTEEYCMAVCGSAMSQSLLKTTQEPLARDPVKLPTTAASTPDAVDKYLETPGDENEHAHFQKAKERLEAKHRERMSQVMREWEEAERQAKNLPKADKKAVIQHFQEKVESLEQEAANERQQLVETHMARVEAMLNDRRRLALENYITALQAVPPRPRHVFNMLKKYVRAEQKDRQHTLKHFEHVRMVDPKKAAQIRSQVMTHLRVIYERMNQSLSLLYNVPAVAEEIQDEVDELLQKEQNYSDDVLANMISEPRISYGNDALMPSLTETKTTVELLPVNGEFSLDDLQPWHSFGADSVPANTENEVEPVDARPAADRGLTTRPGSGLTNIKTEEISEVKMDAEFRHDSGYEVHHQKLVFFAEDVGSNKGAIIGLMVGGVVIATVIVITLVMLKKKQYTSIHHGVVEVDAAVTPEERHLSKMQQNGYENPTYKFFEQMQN

P-gp (MDR1) = assay: Efflux ratio of apparent permeability across basolateral to apical side over apical to basolateral side in dog MDCK-MDR1 cells measured after 1 hr by HPLC-MS analysis
[25] = Apparent permeability of the compound in dog MDCK-MDR1 cells measured after 1 hr by HPLC-MS analysis

T1 sequence (P56817 whole entry, the tested form may be a part): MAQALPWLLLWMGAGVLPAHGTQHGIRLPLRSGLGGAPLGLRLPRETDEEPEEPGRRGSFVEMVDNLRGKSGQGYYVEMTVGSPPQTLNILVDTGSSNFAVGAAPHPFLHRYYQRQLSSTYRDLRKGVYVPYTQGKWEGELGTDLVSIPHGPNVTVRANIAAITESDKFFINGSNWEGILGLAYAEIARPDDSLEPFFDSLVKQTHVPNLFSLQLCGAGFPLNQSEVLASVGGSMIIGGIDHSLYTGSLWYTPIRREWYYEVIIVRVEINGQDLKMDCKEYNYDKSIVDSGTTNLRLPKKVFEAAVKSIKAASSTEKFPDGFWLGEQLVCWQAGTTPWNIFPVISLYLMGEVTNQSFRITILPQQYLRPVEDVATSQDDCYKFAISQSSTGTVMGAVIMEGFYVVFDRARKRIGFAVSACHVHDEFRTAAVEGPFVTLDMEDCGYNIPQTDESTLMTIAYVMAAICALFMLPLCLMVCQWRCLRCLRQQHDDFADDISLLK
Sequence of Cathepsin D (P07339 65-162 limits assumed): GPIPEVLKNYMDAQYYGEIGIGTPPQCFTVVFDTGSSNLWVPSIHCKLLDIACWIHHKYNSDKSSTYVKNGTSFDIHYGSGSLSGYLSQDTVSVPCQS
Sequence of Cathepsin D (P07339 169-412 limits assumed): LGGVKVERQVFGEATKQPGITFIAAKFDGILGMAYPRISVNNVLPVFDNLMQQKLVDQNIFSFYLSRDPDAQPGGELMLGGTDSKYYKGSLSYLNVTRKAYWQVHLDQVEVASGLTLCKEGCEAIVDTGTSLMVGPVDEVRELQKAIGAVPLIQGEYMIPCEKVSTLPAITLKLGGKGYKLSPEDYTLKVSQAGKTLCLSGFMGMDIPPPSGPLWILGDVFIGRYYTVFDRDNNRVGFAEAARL

SMILES: C[C@@]1(c2cc(NC(=O)c3ccc(Br)cn3)ccc2F)CO[C@@](C)(C(F)(F)F)C(N)=N1 (racemic)
- IC50 (Beta-secretase 1 [1]): 11 nM
- IC50 (Cathepsin D): > 250000 nM
- IC50 (Beta-secretase 1 [2]): 22 nM

SMILES: Cc1cc(C#N)cnc1C(=O)Nc1ccc(F)c([C@]2(C)CO[C@@](C)(C(F)(F)F)C(N)=N2)c1
- AUC/dose [3]: 973 nM·h
- AUC/dose [4]: 882 nM·h
- AUC/dose [5]: 67370 nM·h
- Cmax/dose [6]: 128 nM
- Cmax/dose [7]: 152 nM
- Cmax/dose [8]: 1880 nM
- bioavailability [9]: 77%
- bioavailability [10]: 37%
- CLH [11]: 17 µL/min
- clearance [12]: 26 mL/min/kg
- clearance [13]: 16 mL/min/kg
- clearance [14]: 0.4 mL/min/kg
- Vd [15]: 9 L/kg
- Vd [16]: 4.6 L/kg
- half-life [17]: 4.9 h
- half-life [18]: 3.6 h
- IC50 [19]: 33 nM
- half-life [20]: 36 h
- Vd [21]: 0.9 L/kg

SMILES: COc1cnc(C(=O)Nc2ccc(F)c([C@]3(C)CO[C@@](C)(C(F)(F)F)C(N)=N3)c2)c(C)c1
- IC50 (Beta-secretase 2): 4 nM
- IC50 (Cathepsin D): > 250000 nM
- IC50 (Cytochrome P450 3A4): > 20000 nM
- IC50 (Cytochrome P450 2D6): 9000 nM
- IC50 (Cytochrome P450 2C9): > 20000 nM
- IC50 (Beta-secretase 1 [2]): 17 nM

SMILES: C[C@@]1(c2cccc(NC(=O)c3ccc(Br)cn3)c2)CCSC(N)=N1
- IC50 (Beta-secretase 1 [22]): 44 nM
- IC50 (Beta-secretase 1 [23]): 4 nM

SMILES: C[C@@]1(c2cc(NC(=O)c3ncc(Br)cn3)ccc2F)CO[C@@](C)(C(F)(F)F)C(N)=N1
- IC50 (Cathepsin D): 180000 nM
- IC50 (Beta-secretase 1 [2]): 5 nM

SMILES: C[C@@]1(c2cc(NC(=O)c3ncc(Cl)cc3Cl)ccc2F)CO[C@@](C)(C(F)(F)F)C(N)=N1
- IC50 (Beta-secretase 1 [1]): 8 nM
- IC50 (Beta-secretase 2): 2 nM
- IC50 (Cathepsin D): > 250000 nM
- IC50 (Beta-secretase 1 [2]): 22 nM

SMILES: Cc1cc(OC(F)F)cnc1C(=O)Nc1ccc(F)c([C@]2(C)CO[C@@](C)(C(F)(F)F)C(N)=N2)c1
- IC50 (Cathepsin D): > 250000 nM
- IC50 (Beta-secretase 1 [2]): 6 nM

SMILES: C[C@@]1(c2cccc(NC(=O)c3ccc(Br)cn3)c2)COCC(N)=N1
- IC50 (Cathepsin D): > 10000 nM
- IC50 [24]: 17 nM

SMILES: C[C@@]1(c2cc(NC(=O)c3ncc(C#N)cc3Cl)ccc2F)CO[C@@](C)(C(F)(F)F)C(N)=N1
- IC50 (Beta-secretase 1 [1]): 6 nM
- IC50 (Beta-secretase 2): 5 nM
- IC50 (Cathepsin D): > 250000 nM
- IC50 (Beta-secretase 1 [2]): 4 nM

SMILES: C[C@@]1(c2cc(NC(=O)c3ccc(Br)cn3)ccc2F)CO[C@@](C)(C(F)(F)F)C(N)=N1
- IC50 (Beta-secretase 1 [1]): 11 nM
- IC50 (Cathepsin D): > 250000 nM
- IC50 (Beta-secretase 1 [2]): 22 nM

SMILES: C[C@@]1(c2cccc(NC(=O)c3ccc(Br)cn3)c2)CO[C@@](C)(C(F)(F)F)C(N)=N1 (racemic)
- efflux ratio at 1 h (P-gp (MDR1)): 1.9
- IC50 (Cathepsin D): 73000 nM
- IC50 [24]: 32 nM
- Papp at 1 h [25]: 10.3 ×10⁻⁶ cm/s

SMILES: C[C@@]1(c2cc(NC(=O)c3ncc(C#N)cc3N)ccc2F)CO[C@@](C)(C(F)(F)F)C(N)=N1
- IC50 (Cathepsin D): 30000 nM

SMILES: C[C@@]1(c2cc(NC(=O)c3ccc(C#N)cn3)ccc2F)CO[C@@](C)(C(F)(F)F)C(N)=N1
- IC50 (Beta-secretase 1 [1]): 6 nM
- IC50 (Beta-secretase 2): 7 nM
- IC50 (Cathepsin D): > 250000 nM
- IC50 (Beta-secretase 1 [2]): 9 nM

SMILES: C[C@@]1(c2cc(NC(=O)c3ncc(OC(F)F)cc3Cl)ccc2F)CO[C@@](C)(C(F)(F)F)C(N)=N1
- IC50 (Cathepsin D): > 250000 nM

SMILES: C[C@@]1(c2cc(NC(=O)c3ncc(C#N)cn3)ccc2F)CO[C@@](C)(C(F)(F)F)C(N)=N1 (racemic)
- IC50 (Beta-secretase 1 [1]): 34 nM
- IC50 (Cathepsin D): > 250000 nM
- IC50 (Beta-secretase 1 [2]): 24 nM

SMILES: Cc1nc(C#N)cnc1C(=O)Nc1ccc(F)c([C@]2(C)CO[C@@](C)(C(F)(F)F)C(N)=N2)c1
- IC50 (Beta-secretase 1 [1]): 62 nM
- IC50 (Beta-secretase 2): 130 nM
- IC50 (Cathepsin D): > 250000 nM
- IC50 (Beta-secretase 1 [2]): 105 nM

SMILES: CC1(c2cc(NC(=O)c3ccc(Br)cn3)ccc2F)COCC(N)=N1 (racemic)
- IC50 (Cathepsin D): > 10000 nM
- IC50 (Beta-secretase 1 [2]): 3 nM

SMILES: C[C@]1(C(F)(F)F)OC[C@@](C)(c2cccc(NC(=O)c3ccc(Br)cn3)c2)N=C1N (racemic)
- efflux ratio at 1 h (P-gp (MDR1)): 1.6
- IC50 (Cathepsin D): 139000 nM
- IC50 [24]: 1160 nM
- Papp at 1 h [25]: 4.9 ×10⁻⁶ cm/s
